The record followed here is ChEMBL document CHEMBL1944540, “Synthesis, molecular docking and biological evaluation of 1,3,4-oxadiazole derivatives as potential immunosuppressive agents” (Bioorg Med Chem, 2012).

Molecules are shown by their SMILES.

The subject of one assay is T-cell. In words: Selectivity index, ratio of CC50 for lymph node T cell to IC50 for lymph node T cell. In kind it is functional.
Take `C/C=C/C[C@@H](C)[C@@H](O)[C@H]1C(=O)N[C@@H](CC)C(=O)N(C)CC(=O)N(C)[C@@H](CC(C)C)C(=O)N[C@@H](C(C)C)C(=O)N(C)[C@@H](CC(C)C)C(=O)N[C@@H](C)C(=O)N[C@H](C)C(=O)N(C)[C@@H](CC(C)C)C(=O)N(C)[C@@H](CC(C)C)C(=O)N(C)[C@@H](C(C)C)C(=O)N1C` [CYCLOSPORINE]: the “Ratio CC50/IC50” value is recorded as 196.86.

The target in the next assay is Phosphatidylinositol 4,5-bisphosphate 3-kinase catalytic subunit gamma isoform (Homo sapiens, UniProt P48736). In words: Inhibition of PI3Kgamma after 4 hrs. The gist of the method: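 Recombinant PI3Kγ incubated 4 h at room temperature with or without compound at final concentrations of 3, 10, 30 and 50 μM.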
Phosphatidylinositol 4,5-bisphosphate 3-kinase catalytic subunit gamma isoform, sequence (P48736 whole entry, canonical isoform): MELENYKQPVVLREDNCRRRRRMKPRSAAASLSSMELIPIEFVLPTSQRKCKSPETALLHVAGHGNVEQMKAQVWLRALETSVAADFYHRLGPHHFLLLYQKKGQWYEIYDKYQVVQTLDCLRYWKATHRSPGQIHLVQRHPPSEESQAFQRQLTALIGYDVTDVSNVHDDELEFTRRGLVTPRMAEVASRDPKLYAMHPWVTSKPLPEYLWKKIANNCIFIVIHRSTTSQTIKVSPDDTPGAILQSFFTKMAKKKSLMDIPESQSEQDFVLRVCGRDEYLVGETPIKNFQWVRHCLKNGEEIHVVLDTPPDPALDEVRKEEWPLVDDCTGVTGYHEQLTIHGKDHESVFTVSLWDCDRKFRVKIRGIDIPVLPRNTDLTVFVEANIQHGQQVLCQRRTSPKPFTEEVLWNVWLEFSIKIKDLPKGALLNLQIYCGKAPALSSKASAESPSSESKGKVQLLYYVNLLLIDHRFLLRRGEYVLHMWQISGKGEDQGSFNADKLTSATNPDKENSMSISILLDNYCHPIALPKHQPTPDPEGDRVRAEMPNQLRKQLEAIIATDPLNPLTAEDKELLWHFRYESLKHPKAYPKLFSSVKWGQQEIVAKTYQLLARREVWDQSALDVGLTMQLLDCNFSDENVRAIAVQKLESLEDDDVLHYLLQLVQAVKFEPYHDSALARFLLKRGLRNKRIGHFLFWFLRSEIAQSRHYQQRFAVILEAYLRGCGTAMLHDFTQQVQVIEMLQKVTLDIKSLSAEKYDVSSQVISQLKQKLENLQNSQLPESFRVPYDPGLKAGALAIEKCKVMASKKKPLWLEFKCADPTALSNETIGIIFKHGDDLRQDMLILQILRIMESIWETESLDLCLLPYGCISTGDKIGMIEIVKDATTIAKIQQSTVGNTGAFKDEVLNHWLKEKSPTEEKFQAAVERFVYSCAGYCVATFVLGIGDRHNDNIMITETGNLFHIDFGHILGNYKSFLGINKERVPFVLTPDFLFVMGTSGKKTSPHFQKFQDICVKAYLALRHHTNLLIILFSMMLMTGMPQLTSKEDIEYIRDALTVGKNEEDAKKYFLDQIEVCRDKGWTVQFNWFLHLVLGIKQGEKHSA
What is called IC50 is the midpoint of a concentration-inhibition curve. On to `CC(=O)Oc1ccccc1C1OC(c2ccc3c(c2)OCCO3)=NN1C(C)=O` (stereo unspecified), for which half-maximal inhibition (IC50) was put at 2.06 µM. On the same count and under the same terms, under `CC(=O)Oc1ccc(Cl)cc1C1OC(c2ccc3c(c2)OCCO3)=NN1C(C)=O` (stereo unspecified) stands 0.98 µM. Still for that read-out and setting: under `CC(=O)Oc1ccc(Br)cc1C1OC(c2ccc3c(c2)OCCO3)=NN1C(C)=O` (stereo unspecified) stands 1.31 µM; under `CC(=O)Oc1c(Cl)cc(Cl)cc1C1OC(c2ccc3c(c2)OCCO3)=NN1C(C)=O` (stereo unspecified), 1.75 µM; under `CC(=O)Oc1c(Br)cc(Br)cc1C1OC(c2ccc3c(c2)OCCO3)=NN1C(C)=O` (stereo unspecified), 1.98 µM.
